Measured values published in ChEMBL document CHEMBL4622869, “Discovery and structure-activity relationships study of positive allosteric modulators of the M3 muscarinic acetylcholine receptor” (Bioorg Med Chem, 2020).

Experiments:
[1] = Cmax in Crl:CD(SD) rat at 1 mg/kg, po measured up to 24 hrs by LC-MS/MS analysis; assay type: ADME, organism-based; parameters: dose 1 mg/kg, route oral; details: in vivo
In short: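 Male Crl:CD(SD) rats, 8 weeks old, food deprived (n=4); iv 0.3 mg/kg or po 1 mg/kg in DMF/propylene glycol/water for injection (1/1/8) containing 1 M NaOH (2 equivalents). Plasma sampled to 24 h, assayed by validated LC-MS/MS. Parameters from each animal by noncompartmental analysis, reported as means.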

[2] = molecular target: T1, Muscarinic acetylcholine receptor M2 (Homo sapiens) (UniProt P08172); experiment: (§1) Positive allosteric modulation of recombinant human muscarinic acetylcholine receptor M2 expressed in CHOK1 cells coexpressing G-alpha16 assessed as increase in carbachol-induced intracellular calcium flux at 10 uM preincubated for 5 mins followed by carbachol addition by Fluo4-AM based FLIPR assay relative to carbachol; assay type: functional, cell-based; details: CHO-K1
T1 sequence (whole entry): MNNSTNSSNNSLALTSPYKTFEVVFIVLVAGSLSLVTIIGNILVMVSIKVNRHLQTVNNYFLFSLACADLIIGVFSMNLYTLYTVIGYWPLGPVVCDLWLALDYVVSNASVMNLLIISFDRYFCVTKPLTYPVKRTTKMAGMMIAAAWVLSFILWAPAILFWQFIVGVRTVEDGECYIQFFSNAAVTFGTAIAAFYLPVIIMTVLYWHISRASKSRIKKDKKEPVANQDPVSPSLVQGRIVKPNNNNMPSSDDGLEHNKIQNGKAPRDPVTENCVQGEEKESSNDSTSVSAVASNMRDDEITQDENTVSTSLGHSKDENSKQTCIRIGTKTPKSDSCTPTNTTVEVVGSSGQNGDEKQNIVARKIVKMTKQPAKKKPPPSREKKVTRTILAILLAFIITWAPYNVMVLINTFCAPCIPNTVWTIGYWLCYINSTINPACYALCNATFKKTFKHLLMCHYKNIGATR
In short: (§2)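 CHO-K1 cells stably expressing human or rat M1–M5; M2 and M4 lines also co-express human Gα16. Cells loaded with 3.1 μM Fluo-4 AM in HBSS/20 mM HEPES pH 7.5/BSA/2.5 mM probenecid for ~2 h at room temperature. Test substance at 10 μM final, then carbachol (0.0024 nM–100 μM) ~5 min later; Ca2+ read by FLIPR Tetra. Fold shift = carbachol EC50 without / with test substance, from logistic fits.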

[3] = molecular target: T2, Muscarinic acetylcholine receptor M2 (Rattus norvegicus) (UniProt P10980); experiment: as §1, with “rat” for “human”, “Fluo4-AM dye” for “Fluo4-AM”; assay type: functional, cell-based; details: CHO-K1; in short: as §2
T2 sequence (whole entry): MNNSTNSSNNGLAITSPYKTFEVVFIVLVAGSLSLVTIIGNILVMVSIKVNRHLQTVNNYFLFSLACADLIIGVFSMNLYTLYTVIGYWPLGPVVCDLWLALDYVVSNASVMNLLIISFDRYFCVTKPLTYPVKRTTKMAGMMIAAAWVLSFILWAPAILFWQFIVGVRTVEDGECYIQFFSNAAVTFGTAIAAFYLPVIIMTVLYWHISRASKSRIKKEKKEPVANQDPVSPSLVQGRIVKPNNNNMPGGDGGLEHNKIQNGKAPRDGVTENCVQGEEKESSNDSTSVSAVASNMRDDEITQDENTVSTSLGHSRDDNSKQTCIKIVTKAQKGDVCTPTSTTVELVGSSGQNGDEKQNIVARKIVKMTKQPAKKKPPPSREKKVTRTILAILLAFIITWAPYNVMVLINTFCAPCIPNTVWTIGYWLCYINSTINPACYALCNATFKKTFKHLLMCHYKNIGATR

[4] = molecular target: T3, Muscarinic acetylcholine receptor M1 (Homo sapiens) (UniProt P11229); experiment: as §1, with “M1” for “M2”, “cells” for “cells coexpressing G-alpha16”, “Fluo4-AM dye” for “Fluo4-AM”; assay type: functional, cell-based; details: CHO-K1; in short: as §2
T3 sequence (whole entry): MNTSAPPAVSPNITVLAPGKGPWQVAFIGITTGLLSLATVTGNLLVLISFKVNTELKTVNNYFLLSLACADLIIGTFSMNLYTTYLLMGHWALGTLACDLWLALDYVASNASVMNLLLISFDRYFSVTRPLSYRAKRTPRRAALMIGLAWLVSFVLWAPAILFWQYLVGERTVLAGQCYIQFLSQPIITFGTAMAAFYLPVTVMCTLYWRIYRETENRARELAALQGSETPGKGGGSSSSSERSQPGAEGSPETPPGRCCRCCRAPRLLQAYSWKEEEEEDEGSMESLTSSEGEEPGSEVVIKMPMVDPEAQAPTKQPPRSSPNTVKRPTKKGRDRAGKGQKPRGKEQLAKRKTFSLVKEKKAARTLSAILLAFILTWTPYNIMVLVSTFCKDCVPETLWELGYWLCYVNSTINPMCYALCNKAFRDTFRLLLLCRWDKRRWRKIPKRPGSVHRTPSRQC

[5] = molecular target: T4, Muscarinic acetylcholine receptor M4 (Homo sapiens) (UniProt P08173); experiment: as §1, with “M4” for “M2”, “Fluo4-AM dye” for “Fluo4-AM”; assay type: functional, cell-based; details: CHO-K1; in short: as §2
T4 sequence (whole entry): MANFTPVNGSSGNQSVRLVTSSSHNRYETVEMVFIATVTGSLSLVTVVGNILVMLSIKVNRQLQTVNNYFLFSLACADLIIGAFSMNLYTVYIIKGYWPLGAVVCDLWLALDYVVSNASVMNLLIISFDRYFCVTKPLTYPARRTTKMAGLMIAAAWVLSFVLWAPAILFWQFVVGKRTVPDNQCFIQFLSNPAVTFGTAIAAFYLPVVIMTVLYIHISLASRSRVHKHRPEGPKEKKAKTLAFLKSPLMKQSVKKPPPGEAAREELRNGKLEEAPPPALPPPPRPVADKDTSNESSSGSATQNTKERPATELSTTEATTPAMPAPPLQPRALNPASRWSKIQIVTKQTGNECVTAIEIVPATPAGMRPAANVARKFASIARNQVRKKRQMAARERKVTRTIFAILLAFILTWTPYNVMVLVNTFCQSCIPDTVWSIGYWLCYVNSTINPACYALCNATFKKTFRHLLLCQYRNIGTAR

Cmax [1]: 85.3 ng/mL
fold change (FC) [2]: 1.3
fold change (FC) [3]: 1.6
fold change (FC) [4]: 2.3
fold change (FC) [5]: 1
Compound: CC[C@@H]1CCCN1Cc1sc(NC(=O)c2cnc(N3CCC(C(=O)O)CC3)cn2)nc1-c1ccc(OC)c(C(F)(F)F)c1.Cl.Cl
